# Measured values reported in ChEMBL document CHEMBL4177540, “Corymbulosins D-H, 2-Hydroxy- and 2-Oxo-clerodane Diterpenes from the Bark of Laetia corymbulosa” (J Nat Prod, 2017).
# Tests used:
# Type in all cases: functional, cell-based
# MCF7 = test: Antiproliferative activity against human MCF7 cells incubated for 72 hrs by SRB assay; settings: MCF7, 72 h
# Procedure, shortened: (§1)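 Cells in RPMI-1640 with 2 mM L-glutamine, 25 mM HEPES, 10% FBS, streptomycin and penicillin. Seeded at 4,000−12,000 cells per well, then exposed to compound for 72 h. Fixed with 10% trichloroacetic acid, stained with 0.04% SRB, dye taken up in 10 mM Tris base, absorbance read at 515 nm. IC50 is 50% reduction versus untreated cells, from at least three independent experiments run in duplicate.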
# A549 = test: Antiproliferative activity against human A549 cells incubated for 72 hrs by SRB assay; settings: A549, 72 h
# MDA-MB-231 = test: Antiproliferative activity against human MDA-MB-231 cells incubated for 72 hrs by SRB assay; settings: MDA-MB-231, 72 h
# KB = test: Antiproliferative activity against human KB cells incubated for 72 hrs by SRB assay
# [1] = Antiproliferative activity against human KBVIN cells incubated for 72 hrs by SRB assay; procedure, shortened: as §1
Structure (SMILES),IC50 (MCF7) [µM],IC50 (A549) [µM],IC50 (MDA-MB-231) [µM],IC50 (KB) [µM],IC50 [1] [µM]
C=CC(=C)CC[C@]1(C)[C@H](C)C[C@H](OC(=O)CCCCCCC)[C@@]23C(=C[C@H](O)C[C@@H]12)[C@@H](OC(C)=O)O[C@H]3OC(C)=O,4.9,4.7,5.1,5,4.9
C=CC(=C)CC[C@]1(C)[C@H](C)C[C@H](OC(=O)/C=C\C=C/CCCCC)[C@@]23C(=C[C@H](O)C[C@@H]12)[C@@H](OC(C)=O)O[C@H]3OC(C)=O,4.8,4.6,4.8,4.8,4.9
C=CC(=C)CC[C@]1(C)[C@H](C)C[C@H](OC(=O)CCCCCCCCC)[C@@]23C(=C[C@H](O)C[C@@H]12)[C@@H](OC(C)=O)O[C@H]3OC(C)=O,5,4.7,5.2,5,4.9
C=CC(=C)CC[C@]1(C)[C@H](C)C[C@H](OC(=O)CCCCCCCCC)[C@@]23C(=CC(=O)C[C@@H]12)[C@@H](OC(C)=O)O[C@H]3OC(C)=O,8.3,> 10,> 10,5.9,9.8
C=CC(=C)CC[C@]1(C)[C@H](C)C[C@H](OC(=O)CCCCCCCCC)[C@@]23C(=C[C@@H](O)C[C@@H]12)[C@@H](OC(C)=O)O[C@H]3OC(C)=O,5.4,5.3,5.4,4.5,4.8
C=CC(=C)CC[C@]1(C)[C@H](C)C[C@H](OC(=O)/C=C\C=C/CCCCC)[C@@]23C(=C[C@@H](O)C[C@@H]12)[C@@H](OC(C)=O)O[C@H]3OC(C)=O,5.2,4.8,5.1,4.9,4.8
